# “And” between values parts separate entries of the source, which are not always exact repeats. Equal entries are not always repeated. The source made the active and inactive calls. The calls are words filed in the database; no cut-off is given here.
# Tested on: Mus musculus
# Experiment: Antiinflammatory activity in mouse assessed as inhibition of PMA-induced ear edema at 25 ug/ear administered topically as single dose after PMA challenge and measured after 3 hrs and 20 mins
# Type: functional
# Conditions: in the assay text read “simultaneously with PMA” for “after PMA challenge”
# In short: (§1)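 Mouse ear edema: test compound applied topically in acetone to the inside pinna of the left ear together with PMA (2 µg/ear), under brief halothane anesthesia. Right ears received acetone only. Five mice per group. After 3 h 20 min the mice were euthanized and a 6 mm central ear biopsy was weighed. Edema was taken as the left-minus-right weight difference, expressed as % inhibition versus the PMA-only control group.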
Structure (SMILES),inhibition (INH),inhibition
C[C@@H]1O[C@@H](Oc2c(O)c(C(F)(F)F)c3c4c2CCCC4CCC3)[C@@H](O)[C@H](O)[C@@H]1O (some centres not stated),45% and 53%,–
C[C@@H]1O[C@@H](Oc2cc3c4c(c2O)C(=O)CCC4CCC3)[C@@H](O)[C@H](O)[C@@H]1O (some centres not stated),–,inactive
CC(C)=C[C@H]1C[C@H](C)[C@H]2CC[C@H](C)c3c(O[C@@H]4OC[C@@H](O)[C@H](O)[C@H]4O)c(O)c(C)c1c32 [PSEUDOPTEROSIN A],70%,–
C[C@@H]1O[C@@H](Oc2cc3c4c(c2O)C(C)(C)CCC4CCC3)[C@@H](O)[C@H](O)[C@@H]1O (some centres not stated),38%,–
Oc1cc2c3c(c1OC1OC[C@@H](O)[C@H](O)[C@H]1O)CCCC3CCC2 (some centres not stated),37%,–
Cc1c(O)c(O[C@@H]2O[C@@H](C)[C@@H](O)[C@@H](O)[C@@H]2O)c2c3c1CCCC3CCC2 (some centres not stated),49%,–
C[C@@H]1OC(Oc2c(O)cc3c4c2CCCC4CCC3)[C@@H](O)[C@H](O)[C@@H]1O (some centres not stated),24%,–
C[C@@H]1O[C@@H](Oc2cc3c4c(c2O)CCCC4CCC3)[C@@H](O)[C@H](O)[C@@H]1O (some centres not stated),34%,–
C[C@@H]1CC[C@@H]2CCCc3cc(O[C@@H]4O[C@@H](C)[C@@H](O)[C@@H](O)[C@@H]4O)c(O)c1c32 (relative stereo),50%,–
Oc1c(OC2OC[C@@H](O)[C@H](O)[C@H]2O)cc2c3c1CCCC3CCC2 (some centres not stated),44%,–
C[C@@H]1O[C@@H](Oc2cc3c4c(c2O)[C@@H](C)CC[C@@H]4CCC3)[C@@H](O)[C@H](O)[C@@H]1O (relative stereo),58%,–

# Tested on: Mus musculus
# Experiment: Antiinflammatory activity in mouse assessed as effective dose per ear for inhibition of PMA-induced ear edema
# Type: functional
# Conditions: not given
# In short: as §1
row,Structure (SMILES),ED50
1,CC(C)=C[C@H]1C[C@H](C)[C@H]2CC[C@H](C)c3c(O[C@@H]4OC[C@@H](O)[C@H](O)[C@H]4O)c(O)c(C)c1c32 [PSEUDOPTEROSIN A],12 µg
